For 18 compounds, IC50, selectivity ratio and inhibition results are on record in ChEMBL document CHEMBL4020730, “Synthesis and biological evaluation of selective tubulin inhibitors as anti-trypanosomal agents” (Bioorg Med Chem, 2017).

For one data set, the system named is HEK293. In words: Cytotoxicity against HEK293 cells assessed as reduction in cell viability after 48 hrs by MTT assay. The following applies: Homo sapiens, HEK293, 48 h. It counts as cell-based. A digest of the protocol: (§1)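 Cells kept in RPMI1640 with 10% heat-inactivated FBS, L-glutamine, pyruvate and pen-strep at 37 °C, 5% CO2. 3000 cells per well seeded for 24 hrs, then given a range of compound concentrations (DMSO final ≤0.1%) for 48 hrs. 0.5 mg/ml MTT for 2 hrs at 37 °C, dye dissolved in DMSO, absorbance at 570 nm. Quadruplicates normalized and fitted to a dose-response curve.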
A general note: Tetrazolium dyes change colour on reduction, which living cells bring about.

Data set [1] is described as follows: Selectivity index, ratio of IC50 for mouse […] cells to IC50 for bloodstream form of Trypanosoma brucei brucei Lister 427. It is filed as toxicity. The note with it: read-out: Ratio IC50.
The nature of data set [2]: Selectivity index, ratio of IC50 for HEK293 cells to IC50 for bloodstream form of Trypanosoma brucei brucei Lister 427. The following applies: human, read-out: Ratio IC50. It counts as toxicity.
A short description of data set [3]: Cytotoxicity against mouse […] cells assessed as reduction in cell viability after 48 hrs by MTT assay. It counts as cell-based. A digest of the protocol: as §1
Data set [4] deals with Trypanosoma brucei brucei. In words: Anti-parasitic activity against bloodstream form of Trypanosoma brucei brucei Lister 427 after 48 hrs by MTS assay. It is filed as functional. The following applies: Lister 427, 48 h. A digest of the protocol:
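Bloodstream-form parasites grown in HMI-9 with 10% FBS at 37 °C, 7.5% CO2. 5,000 cells per well exposed to a range of compound concentrations, 0.1% DMSO, for 48 hrs at 37 °C. MTS (5% PMS) then added for 3 hrs at 37 °C, formazan read at 490 nm. Quadruplicate data normalized and fitted to a dose-response curve for IC50.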

For data set [5], the system named is Trypanosoma brucei brucei. In words: Inhibition of tubulin polymerization in Trypanosoma brucei brucei Lister 427 incubated for 7 hrs by Western blot analysis. Summed up: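 Parasites treated with 0.5% DMSO or different doses of compound for 7 hrs. Cells washed in TDB buffer pH 7.4, then lysed in Pipes pH 6.8 buffer with 0.2% Triton X-100 for 5 mins at 30 °C. Supernatant (soluble) and pellet (polymerized) fractions separated by centrifugation. Lysate from equal cell numbers run on 10% SDS-PAGE, western blot with TAT-1 tubulin antibody.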
A general note: A western blot detects proteins with antibodies after separation by electrophoresis.

With `CN(c1ccc(NC(=O)c2cc(C(F)(F)F)cc(C(F)(F)F)c2)cc1OCc1ccccc1C(F)(F)F)S(=O)(=O)Cc1ccccc1`, the IC50 (in general, the midpoint of a concentration-inhibition curve) in the data set with HEK293 was above 500 µM; in data set [3], above 500 µM; in data set [4], 7.13 µM. Moreover, the selectivity ratio in data set [1] and in data set [2] was above 70 each time.

Turning to `CN(c1ccc(NC(=O)c2cc(C(F)(F)F)cc(C(F)(F)F)c2)cc1OCc1cccc(C(=N)N)c1)S(C)(=O)=O`, the figures for the IC50 (with HEK293; in data set [3]; in data set [4]) were above 500 µM, above 500 µM and above 50 µM, respectively. For the same compound, the selectivity ratio in data set [1] and in data set [2] was above 10 throughout.

`CCCCCCOc1cc(NC(=O)c2cc(C(F)(F)F)cc(C(F)(F)F)c2)ccc1N(C)S(C)(=O)=O`: the results for the IC50 (in the data set with HEK293; in data set [3]; in data set [4]) were above 500 µM, above 500 µM and 23 µM, respectively. The selectivity ratio in data set [1] and in data set [2] was above 22 each time.

Take `Cc1ccc(C(F)(F)F)cc1COc1cc(NC(=O)c2ccc(C(F)(F)F)cc2C(F)(F)F)ccc1N(C)S(C)(=O)=O`: the IC50 in the data set on HEK293 is 102 µM; in data set [3], above 500 µM; in data set [4] it was 13 µM. The selectivity ratio was above 38 in data set [1] and 8 in data set [2].

For `CN(c1ccc(NC(=O)c2ccc(C#N)cc2)cc1OCc1ccc(C(F)(F)F)cc1)S(=O)(=O)Cc1ccccc1`, the IC50 with HEK293 was above 500 µM; in data set [3], above 500 µM; in data set [4], 0.07 µM. In addition, the selectivity ratio in data set [1] and in data set [2] was above 7140 throughout. Also, in data set [5], the inhibition entry was “Dose-dependent effect”.

Regarding `CN(c1ccc(NC(=O)c2cc(C(F)(F)F)cc(C(F)(F)F)c2)cc1OCc1ccccc1C(F)(F)F)S(C)(=O)=O`, the IC50 is above 500 µM with HEK293, above 500 µM in data set [3] and 9.85 µM in data set [4]. The selectivity ratio in data set [1] and in data set [2] was above 51 each time.

As for `CCCCCCOc1cc(NC(=O)c2cc(C(F)(F)F)cc(C(F)(F)F)c2)ccc1N(C)S(=O)(=O)Cc1ccccc1`, the IC50 in the data set with HEK293 came to 69.9 µM; in data set [3], 13.3 µM; in data set [4], 7.81 µM. Further, the results for the selectivity ratio in data set [1] and in data set [2] were 9 and 2, respectively.

`CN(c1ccc(NC(=O)c2ccc(C(F)(F)F)cc2C(F)(F)F)cc1OCc1ccccc1C(F)(F)F)S(C)(=O)=O`: the figures for the IC50 (with HEK293; in data set [3]; in data set [4]) were 34.8 µM, above 500 µM and 13.3 µM, respectively. Also, the selectivity ratio in data set [1] was above 38; in data set [2], 3.

Consider `Cc1ccc(C(F)(F)F)cc1COc1cc(NC(=O)c2cc(C(F)(F)F)cc(C(F)(F)F)c2)ccc1N(C)S(C)(=O)=O`, for which the values for the 50% inhibitory concentration (IC50) (with HEK293; in data set [3]; in data set [4]) were above 500 µM, above 500 µM and 15.6 µM, respectively. Moreover, the selectivity ratio in data set [1] and in data set [2] was above 32 throughout.

For `CN(c1ccc(NC(=O)c2cc(C(F)(F)F)cc(C(F)(F)F)c2)cc1OCc1ccc(C(F)(F)F)cc1)S(=O)(=O)Cc1ccccc1`, the results for the IC50 (with HEK293; in data set [3]; in data set [4]) were 293 µM, above 500 µM and 3.39 µM, respectively. Also, the selectivity ratio in data set [1] was 86; in data set [2] it was above 147.

On to `Cc1ccc(C)c(COc2cc(Nc3nccc(N)n3)ccc2N(C)S(C)(=O)=O)c1`, for which the IC50 was above 500 µM in the data set with HEK293, above 500 µM in data set [3] and above 50 µM in data set [4]. The selectivity ratio in data set [1] and in data set [2] was above 10 in each case.

Regarding `CN(c1ccc(NC(=O)c2ccc(C(F)(F)F)cc2C(F)(F)F)cc1OCc1ccccc1C(F)(F)F)S(=O)(=O)Cc1ccccc1`, the IC50 in the data set with HEK293 is above 500 µM; in data set [3] it was 158 µM; in data set [4], 10.5 µM. The selectivity ratio is above 48 in data set [1] and 15 in data set [2].

With `CN(c1ccc(NC(=O)c2ccc(C(F)(F)F)cc2C(F)(F)F)cc1OCc1cccc(C(F)(F)F)c1)S(C)(=O)=O`, the values for the IC50 (in the data set with HEK293; in data set [3]; in data set [4]) were 80.6 µM, above 500 µM and 8.42 µM, respectively. Besides, the selectivity ratio is above 59 in data set [1] and 10 in data set [2].

Take `CN(c1ccc(NC(=O)c2cc(C(F)(F)F)cc(C(F)(F)F)c2)cc1OCc1cccc(C(F)(F)F)c1)S(C)(=O)=O`: the IC50 in the data set with HEK293 is 54 µM; in data set [3], above 500 µM; in data set [4] it was 8.58 µM. The selectivity ratio in data set [1] is above 58; in data set [2], 6.

On to `CN(c1ccc(NC(=O)c2ccc(C(F)(F)F)cc2C(F)(F)F)cc1OCc1cccc(C(F)(F)F)c1)S(=O)(=O)Cc1ccccc1`, for which the concentration for half-maximal inhibition (IC50) turned out to be 176 µM in the data set on HEK293, 20.5 µM in data set [3] and 1.78 µM in data set [4]. The selectivity ratio in data set [1] stood at 99; in data set [2], 12.

Take `CN(c1ccc(NC(=O)c2cc(C(F)(F)F)cc(C(F)(F)F)c2)cc1OCc1cccc(C(F)(F)F)c1)S(=O)(=O)Cc1ccccc1`: the IC50 worked out at 59.8 µM with HEK293, 69.5 µM in data set [3] and 2.08 µM in data set [4]. For the same compound, the selectivity ratio is 29 in data set [1] and 33 in data set [2].

As to `CCS(=O)(=O)N(C)c1ccc(NC(=O)c2ccc3c(c2)OCO3)cc1OCc1cccc(C#N)c1`, the IC50 was above 500 µM in the data set with HEK293, above 500 µM in data set [3] and 23.5 µM in data set [4]. Further, the selectivity ratio in data set [1] and in data set [2] was above 21 throughout.

With `CCCCCCOc1cc(NC(=O)c2ccc(C(F)(F)F)cc2C(F)(F)F)ccc1N(C)S(C)(=O)=O`, the IC50 with HEK293 was above 500 µM; in data set [3], above 500 µM; in data set [4], 30.1 µM. Further, the selectivity ratio in data set [1] and in data set [2] was above 17 each time.
